This is a sample that favours compounds with a hit; in the whole collection about 3.4% have one here.
VIM-2 inh = blocks Pseudomonas aeruginosa VIM-2 metallo-beta-lactamase. purified VIM-2, nitrocefin hydrolysis, epi-absorbance fluorescence. inhibition, % at 5.6 µM. hit rate 0.89% among 290,000;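 active means inhibition above the mean of all tested compounds plus 3 SD, cutoff set per screening run, cut at about 7.5% in these data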;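 further: red hydrolysis product quenches plate fluorescence so inhibitors raise well fluorescence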
MEKK3 PB1 HTS = modulators (inhibitors or enhancers) of MEK5 binding to human MEKK3 PB1 domain; bead-based flow cytometry, Alexa488-MEK5 binding to MEKK3; actives lie on both sides; 0 = blocked by unlabeled MEK5, 100 = vehicle; binding response (% of control), % at 10 µM; AID 1529; Q99759; hit rate 1.4% among 290,000;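 active means binding response more than 3 SD above or below the average of its plate-row segment, actives on both sides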;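 further: Alexa488 bead fluorescence after subtracting the streptavidin-only scavenger bead signal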
Target sequence (Q99759 whole entry, looked up, the tested form may be a part): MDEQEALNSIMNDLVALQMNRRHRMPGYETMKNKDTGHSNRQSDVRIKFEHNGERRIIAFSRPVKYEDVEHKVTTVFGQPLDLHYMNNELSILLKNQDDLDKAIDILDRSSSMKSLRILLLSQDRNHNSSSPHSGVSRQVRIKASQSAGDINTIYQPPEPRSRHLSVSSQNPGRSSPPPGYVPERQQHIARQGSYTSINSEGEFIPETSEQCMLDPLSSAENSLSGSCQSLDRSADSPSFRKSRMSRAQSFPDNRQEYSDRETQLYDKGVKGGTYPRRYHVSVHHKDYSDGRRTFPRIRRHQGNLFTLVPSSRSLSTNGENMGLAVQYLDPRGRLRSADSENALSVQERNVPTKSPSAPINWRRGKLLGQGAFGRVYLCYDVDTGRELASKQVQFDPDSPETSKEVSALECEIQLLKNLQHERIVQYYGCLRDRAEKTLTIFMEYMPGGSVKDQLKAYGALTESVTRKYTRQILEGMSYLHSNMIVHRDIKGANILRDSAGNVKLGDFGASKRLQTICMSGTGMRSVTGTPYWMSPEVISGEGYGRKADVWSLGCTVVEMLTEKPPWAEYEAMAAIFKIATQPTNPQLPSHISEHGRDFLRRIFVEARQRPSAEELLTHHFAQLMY
MEKK2wt PB1 HTS = raises or lowers MEK5 binding to wildtype human MEKK2 PB1 domain; binding response (% of control), % at 10 µM; AID 1531; bead flow cytometry, Alexa488-MEK5 binding to MEKK2 WT; actives lie on both sides; Q9Y2U5; hit rate 1.1% among 290,000; in the data active means binding response below about 67% or above about 130%
MEKK2mut PB1 HTS = signal of MEK5 binding to mutant human MEKK2 PB1 domain; percent response, % at 10 µM; bead flow cytometry, Alexa488-MEK5 binding to MEKK2 mutant; AID 1530; hit rate 0.35% among 290,000; in the data active means percent response above about 24%, passing the limit was not always enough
IMP-1 inh = inhibitors of Pseudomonas aeruginosa IMP-1 metallo-beta-lactamase; purified IMP-1, nitrocefin hydrolysis, epi-absorbance fluorescence; inhibition, % at 5.6 µM; hit rate 0.45% among 290,000;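 active means inhibition above the mean plus 3 SD of all compounds in the same screening run, cut at about 4.5% in these data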
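System – purified recombinant IMP-1 beta-lactamase · Input – IMP-1 dispensed at 0.2 nM · Timing – 15 min preincubation plus 25 min reaction at 25 °C · Signal – Epi-absorbance fluorescence, 480 nm excitation, 530 nm emission · Measure – percent IMP-1 inhibition derived from blank-referenced optical density · Controls – Enzyme-plus-DMSO low control, enzyme-free DMSO high control · Replication – singlicate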
Large screens that a line does not name were inactive; [ ] = dose if it differs, or a comment.

CCCCN(C)CCN1C(=O)C2C(C(=O)Nc3ccc(OC)cc3)C3C=CC2(O3)C1C(=O)NC1CCCCC1 (stereo not drawn)	none
O=C(CSCc1ccccc1)Nc1ccc(S(=O)(=O)Nc2ncccn2)cc1	none
CCn1c2ccc(C)cc2c2nnc(SCCN3CCOCC3)nc21	VIM-2 inh 11
COc1ccc2nc(SCC(N)=O)cc(C)c2c1	none
Cc1ccc(-c2c(C(=O)N/N=C/c3cccc(Cl)c3)nnn2-c2nonc2N)cc1	MEKK2wt PB1 HTS 135.0
CCOC(=O)C1CCCCN1S(=O)(=O)c1cc2c(cc1C)NC(=O)CO2 (stereo not drawn)	none
O=C(N/N=C/c1cccc(F)c1)NC1CCCCC1	none
COc1cc(NC(=O)CN(C)CCOc2ccccc2)c(C)cc1[N+](=O)[O-]	none
COc1ccccc1NC(=O)c1c(Nc2ccccc2C)sc(C(=O)Nc2cccc(Cl)c2)c1N	MEKK2wt PB1 HTS -3.0
C=C1CCC[C@]2(C)C[C@H]3OC(=O)C(CN4CCOCC4)[C@H]3C[C@@H]12 (stereo partly drawn)	none
O=c1cc(NS(=O)(=O)c2ccccc2)nc(SCc2ccccc2Cl)[nH]1	none
CCOC(=O)CC1C(=O)NCCN1c1nc2ccc(C)cn2c(=O)c1/C=C1\SC(=S)N(C(C)CC)C1=O (stereo not drawn)	none
Cc1ccc(NC(=O)CCNC(=O)c2ccccc2)cc1F	none
Cc1ccc(-n2nnnc2SCC(=O)NC2CCCc3ccccc32)c(C)c1 (stereo not drawn)	none
NC(=O)COc1c(-c2ccc(Br)o2)oc2ccccc2c1=O	none
CCCc1nc2sc(C(=O)OCC)c(N)c2c2c1COC(C)(C)C2	IMP-1 inh 6.2
COC(=O)c1ccc2[nH]c([C@H](C)O)c([C@H](C)O)c2c1	IMP-1 inh 4.7
Cc1c(/C(O)=C2/C(=O)C(=O)N(CCN3CCOCC3)C2c2cccs2)cnn1-c1ccccc1 (stereo not drawn)	IMP-1 inh 6.1
O=C(COC(=O)Cc1ccc(-c2ccccc2)cc1)NCc1ccc(F)cc1	none
Cc1cc(=O)n2c3ccccc3n(CC(O)CN3CCC(C)CC3)c2c1C#N (stereo not drawn)	MEKK3 PB1 HTS 135.0
Cc1ccc(C(=O)NCCc2sc(C)nc2C)cc1	none
Cc1csc2ncnc(NC3CCN(Cc4ccccc4)CC3)c12	none
COc1ccccc1NS(=O)(=O)c1cccc(NC(=O)Nc2ccc(Cl)cc2)c1	MEKK2wt PB1 HTS 147.0
CCCCn1c2ccc(F)cc2c2nnc(SCCN3CCCCC3)nc21	VIM-2 inh 8.4
CCc1cc(C(=O)OC)c(NC(=O)CCC(=O)O)s1	IMP-1 inh 14.8
CC1=Nc2cc(C(=O)NCCCN3CCOCC3)ccc2Sc2c(C)ccc(C)c21	none
O=C(CN1C(=O)C(c2ccccc2)Oc2cccnc21)NCc1ccccc1F (stereo not drawn)	IMP-1 inh 53.6
Cc1ccc(C(=O)Nc2ccc(N3CCN(S(C)(=O)=O)CC3)cc2)cc1C	none
COC(=O)c1cc(-c2ccc(S(=O)(=O)N3CCCC3)cc2)c(C(F)(F)F)s1	none
COc1ccc(C(OCC(O)CNC(C)c2ccccc2)c2ccc(OC)cc2)cc1 (stereo not drawn)	none
O=C(CCCN1C(=O)/C(=C/c2cccs2)SC1=S)Nc1ccc(O)c(C(=O)O)c1	VIM-2 inh 9.7
CCCCCC(=O)Nc1nc(C)c(-c2csc(Nc3cc(Cl)ccc3C)n2)s1	IMP-1 inh 12
Cc1cccc(NC(=O)c2ccc(CN3CCN(Cc4ccccc4)CC3)cc2)c1	none
CCc1ccccc1N(C(=O)c1snc(C(N)=O)c1N)C(C(=O)NCC1CCCO1)c1ccc(OC)c(OC)c1 (stereo not drawn)	none
Cn1c2ccc(F)cc2c2nnc(SCCN3CCCCC3)nc21	VIM-2 inh 12
Clc1ccc(C2Nc3cccc4cccc(c34)N2)cc1Cl	IMP-1 inh 6.1
O=C(COC(=O)COc1ccc(Br)cc1)Nc1cccnc1Cl	none
CCCCSc1cc(=O)n(-c2ccccc2)nc1C(=O)OCC	none
O=C(CN1C(=O)/C(=C/c2ccco2)SC1=S)Nc1ccc(C(=O)O)c(O)c1	IMP-1 inh 7.2
CSc1nc(N(C)CCO)c2sc3nc(-c4ccco4)c4c(c3c2n1)CCC4	IMP-1 inh 11
CCn1c(SC(=O)NC2CCCCC2)nnc1-c1cccs1	VIM-2 inh 11.5
